Results on 1 molecule are retold here after ChEMBL document CHEMBL3091462 (J Nat Prod, 2013).

Calls of active or inactive are those of the source. The rule behind the calls is not given here.

The test system of data set [1] is SW-620. In words: Induction of apoptosis in human SW620 cells at 5 uM after 48 hrs using Annexin V-FITC and propidium iodide staining by flow cytometry (reference value: 3.8 +/- 2.1%). In kind it is functional. An outline of the steps:
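Subconfluent cells in RPMI 1640 + 10% FBS treated with 0–10 μM for 48 h. Harvested cells incubated 10 min with FITC-annexin V/PI, then analysed by flow cytometry (488/525 nm for annexin V-FITC, 488/675 nm for PI). Reported as % apoptotic cells, means ± SD of three experiments in triplicate.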
In general terms: In flow cytometry, cells or beads pass a laser one at a time.

Data set [2] concerns HCT-116. In words: Cytotoxicity against human HCT116 cells assessed as inhibition of cell viability at 10 uM after 24 hrs. The settings on record: HCT-116, 24 h.
The test system of data set [3] is HCT-116. In words: Cell cycle arrest in human HCT116 cells assessed as accumulation at G2/M phase at 0.1 uM after 48 hrs using propidium iodide staining by flow cytometry (reference value: 7.1 +/- 0.3%). It is filed as functional.
Data set [4] deals with SW-620. In words: Effect on Cdk inhibitor gene expression in p53 deficient human SW620 cells at 0.5 to 10 uM after 24 hrs by immunoblotting. In kind it is functional, cell-based.
Data set [5] can be described thus: Cytotoxicity against human CCD-112CoN cells assessed as cell viability up to 10 uM after 24 to 72 hrs. It is filed as cell-based. The method in brief: (§1)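 Cells seeded at 10^5 per well in RPMI 1640/10% FBS at 37 °C. Subconfluent cells exposed to 0, 0.1, 0.5, 1, 2, 5 or 10 μM for 48 h, or to 10 μM for 24, 48 and 72 h; ethanol vehicle, at most 0.01% v/v final. Cells trypsinized and counted by hemocytometer. Viability as % of control, means ± SD, three experiments in triplicate.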

In data set [6] the test system is SW-620. In words: Increase of p21 expression in human SW620 cells at 0.5 to 10 uM after 24 hrs by immunoblotting. In kind it is functional, cell-based. The method in brief: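 HCT-116 or SW-620 cells treated with 0–10 μM for 24 h. Lysates probed for p21 by SDS-PAGE immunoblotting with ECL detection; β-actin as loading control.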
The test system of data set [7] is HCT-116. In words: Cell cycle arrest in human HCT116 cells assessed as accumulation at G0/G1 phase at 0.5 uM after 48 hrs using propidium iodide staining by flow cytometry (reference value: 56.7 +/- 1.9%). It is filed as functional.
In data set [8] the test system is SW-620. In words: Cell cycle arrest in human SW620 cells assessed as accumulation at G2/M phase at 0.5 uM after 48 hrs using propidium iodide staining by flow cytometry (reference value: 9.1 +/- 0.3%). It is filed as functional.
The subject of data set [9] is SW-620. In words: Cell cycle arrest in human SW620 cells assessed as accumulation at G0/G1 phase at 1 uM after 48 hrs using propidium iodide staining by flow cytometry (reference value: 47.8 +/- 1.2%). It is filed as functional.
Data set [10] relates to SW-620. In words: Antitumor activity against human SW620 cells xenografted in BALB/c-nude mouse assessed as reduction of tumor volume at 100 mg/kg, po administered every other day from day 2 to 21. Also on record: dose 100 mg/kg. It is filed as functional, organism-based. The method in brief:
(§2)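 Male BALB/c-nude mice; 2 × 10^6 tumour cells in 0.2 mL PBS injected intradermally into the flank on day 0, n = 10 per group. Oral dosing every other day for 3 weeks, starting 2 days after inoculation. Caliper tumour volume = (width)2 × length/2, measured periodically. Tumours excised and weighed at day 21. Means ± SE.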
(In general: A xenograft is tissue or cells of one species grown in another, often human tumour cells in immunodeficient mice.)

Data set [11] has as its system SW-620. In words: Antitumor activity against human SW620 cells xenografted in BALB/c-nude mouse assessed as reduction of tumor weight at 100 mg/kg, po administered every other day from day 2 to 21 (reference value: 417 mg). It is filed as functional. An outline of the steps: as §2
Data set [12] relates to SW-620. In words: Induction of apoptosis in human SW620 cells expressing p21 siRNA assessed as change in cell morphology at 10 uM after 24 hrs by phase-contrast microscopic analysis. It is filed as functional, cell-based. The method in brief:
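Cells plated at 5 × 10^4 per well and transfected with 100 nM scrambled or p21 siRNA in OPTI-MEM for 4 h. Complete RPMI medium was added and cells grown a further 24 h, then exposed to 10 μM for 24 h. Viability measured by direct count after trypan blue staining. Morphology viewed by phase-contrast at 200×. Means ± SD, three experiments in triplicate.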

The subject of data set [13] is SW-620. In words: Induction of apoptosis in human SW620 cells assessed as increase of Bax protein expression after 24 hrs by immunoblotting. It is filed as functional, cell-based. The method in brief:
(§3)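 HCT-116 or SW-620 cells treated with 0–10 μM for 24 h, lysed, and run on 15% SDS-PAGE immunoblots. Probed for Bcl-2 (1:1000), Bax (1:500), caspase-9/-3 and their cleaved forms (1:1000), and β-actin (1:1000). Bands quantified by densitometry; means ± SD of three experiments in duplicate.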

For data set [14], the system named is HCT-116. In words: Induction of apoptosis in human HCT116 cells assessed as reduction of Bcl-2 protein expression at 0.1 to 10 uM after 24 hrs by immunoblotting. In kind it is functional, cell-based. The method in brief: as §3
In general terms: A western blot detects proteins with antibodies after separation by electrophoresis.

Data set [15] has as its system SW-620. In words: Cell cycle arrest in human SW620 cells assessed as accumulation at S phase after 48 hrs using propidium iodide staining by flow cytometry. It is filed as functional, cell-based.
The subject of data set [16] is HCT-116. In words: Decrease of cyclin A expression in human HCT116 cells after 24 hrs by immunoblotting. In kind it is functional, cell-based. The method in brief: (§4)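 HCT-116 or SW-620 cells exposed to 0–10 μM for 24 h. Cells lysed in Tris/NaCl/EDTA/1% Triton X-100 buffer with protease and phosphatase inhibitors at 4 °C, protein measured by BCA. Lysates run on 10–12.5% SDS-PAGE and immunoblotted, ECL detection. Cdk2, cyclin A and cyclin E antibodies used at 1:500; β-actin as loading control.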

The test system of data set [17] is HCT-116. In words: Cytotoxicity against human HCT116 cells at 0.1 to 10 uM. In kind it is functional, cell-based. The settings on record: TDE = time-dependent effect. The method in brief: as §1
Data set [18] has as its system SW-620. In words: Decrease of Cdk2 expression in human SW620 cells after 24 hrs by immunoblotting. It is filed as functional, cell-based. The method in brief: as §4
In data set [19] the test system is SW-620. In words: Induction of apoptosis in human SW620 cells assessed as reduction of Bcl-2 protein expression at 0.5 to 10 uM after 24 hrs by immunoblotting. In kind it is functional, cell-based. An outline of the steps:
as §3

Data set [20] deals with HCT-116. In words: Cell cycle arrest in human HCT116 cells assessed as accumulation at S phase at 1 uM after 48 hrs using propidium iodide staining by flow cytometry (reference value: 36.3 +/- 1.7%). In kind it is functional.

`CC(C)c1cccc(=O)c(O)c1` [HINOKITIOL]: the Activity in the data set with SW-620 [1] is 53.1%; in the data set with HCT-116 [3], 7.5%; in data set [5] it was “Non-toxic”; in the data set on HCT-116 [7], 56.5%; in the data set with SW-620 [8] it was 8.4%; with SW-620 [9] it was 45.6%. The Activity with SW-620 [11] was 252 mg; with SW-620 [13] it was “Dose-dependent effect”; in the data set on SW-620 [15], “Dose-dependent effect”; in the data set with HCT-116 [16], “Dose-dependent effect”; in the data set with HCT-116 [17] it was “tde”; with SW-620 [18], “Dose-dependent effect”. The Activity in the data set with HCT-116 [20] was 37.2%. Moreover, the inhibition of viability at 10 µM with HCT-116 [2] is 27%. For the same molecule, the outcome with SW-620 [4] and with SW-620 [12] was inactive. Also, the result with SW-620 [6], in the data set with SW-620 [10], with HCT-116 [14] and in the data set on SW-620 [19] was Active.
